Laboratory results as given in paper PMC10795913 (The Journal of Clinical Endocrinology and Metabolism, 2023).
Marks after values point to notes of the source that are not given here.

Assays:
[1] = Tirzepatide pharmacokinetics; format: in vivo, human
[2] = tested on: patients with type 2 diabetes; experiment: Injection site reactions by TE ADA status; format: in vivo, human
How it was run: (§1)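 Hypersensitivity or injection site reactions during the planned treatment period were tabulated by dose group. Patients were split by treatment-emergent ADA status (TE ADA+ vs TE ADA–). Analysis was descriptive and non-randomized.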

[3] = tested on: patients with type 2 diabetes; experiment: Hypersensitivity reactions by TE ADA status; format: in vivo, human
How it was run: as §1

GIPR = biological target: T1, GIPR (Homo sapiens, UniProt P48546); experiment: Cell-based assay for NAb against TZP activity on GIPR; format: in vivo; details: N = 5025
T1 sequence (P48546 22-466): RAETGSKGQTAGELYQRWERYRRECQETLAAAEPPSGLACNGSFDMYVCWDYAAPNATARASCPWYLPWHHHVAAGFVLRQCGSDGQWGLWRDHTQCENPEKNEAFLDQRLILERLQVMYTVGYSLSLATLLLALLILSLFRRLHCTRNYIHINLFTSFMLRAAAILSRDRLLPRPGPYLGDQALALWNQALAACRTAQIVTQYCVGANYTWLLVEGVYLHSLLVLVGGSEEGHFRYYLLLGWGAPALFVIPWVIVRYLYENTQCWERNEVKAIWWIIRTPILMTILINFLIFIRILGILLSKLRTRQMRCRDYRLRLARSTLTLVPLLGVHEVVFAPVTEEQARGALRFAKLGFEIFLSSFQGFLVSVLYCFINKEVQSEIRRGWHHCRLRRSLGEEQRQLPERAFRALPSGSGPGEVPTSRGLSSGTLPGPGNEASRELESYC

[4] = tested on: patients with type 2 diabetes; experiment: Antidrug antibody; format: in vivo, human
native GIP (nGIP) = biological target: T2, native GIP (nGIP) (Homo sapiens, UniProt P09681); experiment: Cross-reactive ADA binding to nGIP; format: in vivo; details: N = 5025
T2 sequence (P09681 52-93 limits assumed): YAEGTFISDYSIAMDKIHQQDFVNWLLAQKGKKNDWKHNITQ

native GLP-1 (nGLP-1) = experiment: Cross-reactive ADA binding to nGLP-1; format: in vivo, human; details: N = 5025
GLP-1R = GLP-1R (Homo sapiens, UniProt P43220); experiment: Cell-based assay for NAb against TZP activity on GLP-1R; format: in vivo; details: N = 5025
[5] = TZP 5 mg, TE ADA status not evaluable
[6] = TZP 10 mg, TE ADA status not evaluable
[7] = TZP all doses, TE ADA status not evaluable

GLP-1R, sequence (P43220 24-463): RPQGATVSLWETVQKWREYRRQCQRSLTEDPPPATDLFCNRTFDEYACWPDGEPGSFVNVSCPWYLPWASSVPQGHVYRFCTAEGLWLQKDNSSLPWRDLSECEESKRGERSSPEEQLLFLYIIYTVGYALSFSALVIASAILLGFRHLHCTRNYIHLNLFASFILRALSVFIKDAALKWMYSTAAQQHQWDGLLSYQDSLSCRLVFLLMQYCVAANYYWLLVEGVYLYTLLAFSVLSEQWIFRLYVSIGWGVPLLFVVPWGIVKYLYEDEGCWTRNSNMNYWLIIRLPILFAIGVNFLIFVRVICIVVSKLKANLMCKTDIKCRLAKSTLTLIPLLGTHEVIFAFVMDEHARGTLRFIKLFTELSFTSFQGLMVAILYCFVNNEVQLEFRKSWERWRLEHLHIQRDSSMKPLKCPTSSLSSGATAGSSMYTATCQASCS

## CC[C@H](C)[C@H](NC(=O)[C@H](CC(C)C)NC(=O)[C@H](Cc1c[nH]c2ccccc12)NC(=O)[C@H](CCC(N)=O)NC(=O)[C@@H](NC(=O)[C@H](Cc1ccccc1)NC(=O)[C@H](C)NC(=O)[C@H](CCCCNC(=O)COCCOCCNC(=O)COCCOCCNC(=O)CC[C@H](NC(=O)CCCCCCCCCCCCCCCCCCC(=O)O)C(=O)O)NC(=O)[C@H](CCC(N)=O)NC(=O)[C@H](C)NC(=O)[C@@H](NC(=O)[C@H](CCCCN)NC(=O)[C@H](CC(=O)O)NC(=O)[C@H](CC(C)C)NC(=O)C(C)(C)NC(=O)[C@@H](NC(=O)[C@H](CO)NC(=O)[C@H](Cc1ccc(O)cc1)NC(=O)[C@H](CC(=O)O)NC(=O)[C@H](CO)NC(=O)[C@@H](NC(=O)[C@H](Cc1ccccc1)NC(=O)[C@@H](NC(=O)CNC(=O)[C@H](CCC(=O)O)NC(=O)C(C)(C)NC(=O)[C@@H](N)Cc1ccc(O)cc1)[C@@H](C)O)[C@@H](C)O)[C@@H](C)CC)[C@@H](C)CC)C(C)C)C(=O)N[C@@H](C)C(=O)NCC(=O)NCC(=O)N1CCC[C@H]1C(=O)N[C@@H](CO)C(=O)N[C@@H](CO)C(=O)NCC(=O)N[C@@H](C)C(=O)N1CCC[C@H]1C(=O)N1CCC[C@H]1C(=O)N1CCC[C@H]1C(=O)N[C@@H](CO)C(N)=O [tirzepatide]
[1]; graphical comparison, ADA detected vs not detected and by titer
  Apparent clearance (CL/F): effect of ADA status or ADA titer: not affected
[1]; in vivo
  Relationship between NAb and TZP concentration: No relationship
[2]; [5]
  Injection site reactions, %: 0.06%
  Injection site reactions, m (number of patients with specified reaction): 1
[2]; TZP 5 mg, TE ADA+, n 815
  Injection site reactions, %: 3.07%
  Injection site reactions, m (number of patients with specified reaction): 25
[2]; TZP 5 mg, TE ADA–, n 855
  Injection site reactions, %: 0.82%
  Injection site reactions, m (number of patients with specified reaction): 7
[2]; [6]
  Injection site reactions, %: 0.06%
  Injection site reactions, m (number of patients with specified reaction): 1
[2]; TZP 10 mg, TE ADA+, n 858
  Injection site reactions, %: 4.43%
  Injection site reactions, m (number of patients with specified reaction): 38
[2]; TZP 10 mg, TE ADA–, n 812
  Injection site reactions, %: 0.86%
  Injection site reactions, m (number of patients with specified reaction): 7
[2]; TZP 15 mg, TE ADA status not evaluable
  Injection site reactions, m (number of patients with specified reaction): 0
[2]; TZP 15 mg, TE ADA+, n 897
  Injection site reactions, %: 6.24%
  Injection site reactions, m (number of patients with specified reaction): 56
[2]; TZP 15 mg, TE ADA–, n 788
  Injection site reactions, %: 0.51%
  Injection site reactions, m (number of patients with specified reaction): 4
[2]; [7]
  Injection site reactions, %: 0.04%
  Injection site reactions, m (number of patients with specified reaction): 2
[2]; TZP all doses, TE ADA+, n 2570
  Injection site reactions, %: 4.63%
  Injection site reactions, m (number of patients with specified reaction): 119
[2]; TZP all doses, TE ADA–, n 2455
  Injection site reactions, %: 0.73%
  Injection site reactions, m (number of patients with specified reaction): 18
[2]; all events
  Severity of injection site reactions: nonserious and nonsevere
[2]; all were TE ADA+
  Patients who discontinued study drug because of injection site reactions: Four
[3]; TZP 5 mg, TE ADA+, n 815
  Hypersensitivity reactions, %: 3.93%
  Hypersensitivity reactions, m (number of patients with specified reaction): 32
[3]; TZP 5 mg, TE ADA–, n 855
  Hypersensitivity reactions, %: 3.04%
  Hypersensitivity reactions, m (number of patients with specified reaction): 26
[3]; TZP 10 mg, TE ADA+, n 858
  Hypersensitivity reactions, %: 3.61%
  Hypersensitivity reactions, m (number of patients with specified reaction): 31
[3]; TZP 10 mg, TE ADA–, n 812
  Hypersensitivity reactions, %: 3.2%
  Hypersensitivity reactions, m (number of patients with specified reaction): 26
[3]; TZP 15 mg, TE ADA+, n 897
  Hypersensitivity reactions, %: 4.79%
  Hypersensitivity reactions, m (number of patients with specified reaction): 43
[3]; TZP 15 mg, TE ADA–, n 788
  Hypersensitivity reactions, %: 2.66%
  Hypersensitivity reactions, m (number of patients with specified reaction): 21
[3]; TZP all doses, TE ADA+, n 2570
  Hypersensitivity reactions, %: 4.12%
  Hypersensitivity reactions, m (number of patients with specified reaction): 106
[3]; TZP all doses, TE ADA–, n 2455
  Hypersensitivity reactions, %: 2.97%
  Hypersensitivity reactions, m (number of patients with specified reaction): 73
[3]; TZP-treated patients
  Anaphylactic reactions: No anaphylactic reactions
[3]; in vivo
  Severity of hypersensitivity events in TE ADA+ patients: mostly mild to moderate
GIPR; baseline
  NAb against TZP activity on GIP R: 2 (<0.1) n (%)
GIPR; postbaseline
  NAb against TZP activity on GIP R: 94 (1.9) n (%)
[4]; SURPASS Japan-Combo, N 443
  Time to first TE ADA+ titer ≤4 wk: 1 (0.2) n (%)
  Time to first TE ADA+ titer ≤12 wk: 32 (7.2) n (%)
  Time to first TE ADA+ titer ≤40 wk: 209 (47.2) n (%)
  Time to first TE ADA+ titer ≤52 wk: 244 (55.1) n (%)
[4]; SURPASS Japan-Combo, N 443, flexibility of visit windows
  Time to first TE ADA+ titer ≤78 wk: 257 (58.0)^a n (%)
[4]; SURPASS Japan-Mono, N 476
  Time to first TE ADA+ titer ≤4 wk: 4 (0.8) n (%)
  Time to first TE ADA+ titer ≤12 wk: 51 (10.7) n (%)
  Time to first TE ADA+ titer ≤24 wk: 182 (38.2) n (%)
  Time to first TE ADA+ titer ≤40 wk: 278 (58.4) n (%)
  Time to first TE ADA+ titer ≤52 wk: 312 (65.5) n (%)
[4]; SURPASS Japan-Mono, N 476, flexibility of visit windows
  Time to first TE ADA+ titer ≤78 wk: 322 (67.6)^a n (%)
[4]; SURPASS-1, N 351
  Time to first TE ADA+ titer ≤4 wk: 0 n (%)
  Time to first TE ADA+ titer ≤12 wk: 16 (4.6) n (%)
  Time to first TE ADA+ titer ≤24 wk: 90 (25.6) n (%)
  Time to first TE ADA+ titer ≤40 wk: 155 (44.2) n (%)
[4]; SURPASS-1, N 351, flexibility of visit windows
  Time to first TE ADA+ titer ≤52 wk: 174 (49.6)^a n (%)
[4]; SURPASS-2, N 1393
  Time to first TE ADA+ titer ≤4 wk: 6 (0.4) n (%)
  Time to first TE ADA+ titer ≤12 wk: 91 (6.5) n (%)
  Time to first TE ADA+ titer ≤24 wk: 352 (25.3) n (%)
  Time to first TE ADA+ titer ≤40 wk: 639 (45.9) n (%)
[4]; SURPASS-2, N 1393, flexibility of visit windows
  Time to first TE ADA+ titer ≤52 wk: 704 (50.5)^a n (%)
[4]; SURPASS-3, N 1062
  Time to first TE ADA+ titer ≤4 wk: 12 (1.1) n (%)
  Time to first TE ADA+ titer ≤12 wk: 80 (7.5) n (%)
  Time to first TE ADA+ titer ≤24 wk: 266 (25.0) n (%)
  Time to first TE ADA+ titer ≤40 wk: 466 (43.9) n (%)
  Time to first TE ADA+ titer ≤52 wk: 518 (48.8) n (%)
[4]; SURPASS-3, N 1062, flexibility of visit windows
  Time to first TE ADA+ titer ≤78 wk: 536 (50.5)^a n (%)
[4]; SURPASS-4, N 956
  Time to first TE ADA+ titer ≤4 wk: 7 (0.7) n (%)
  Time to first TE ADA+ titer ≤12 wk: 62 (6.5) n (%)
  Time to first TE ADA+ titer ≤24 wk: 190 (19.9) n (%)
  Time to first TE ADA+ titer ≤40 wk: 300 (31.4) n (%)
  Time to first TE ADA+ titer ≤52 wk: 367 (38.4) n (%)
  Time to first TE ADA+ titer ≤78 wk: 389 (40.7) n (%)
  Time to first TE ADA+ titer ≤104 wk: 399 (41.7) n (%)
[4]; SURPASS-5, N 344
  Time to first TE ADA+ titer ≤4 wk: 3 (0.9) n (%)
  Time to first TE ADA+ titer ≤12 wk: 26 (7.6) n (%)
  Time to first TE ADA+ titer ≤24 wk: 89 (25.9) n (%)
  Time to first TE ADA+ titer ≤40 wk: 160 (46.5) n (%)
[4]; SURPASS-5, N 344, flexibility of visit windows
  Time to first TE ADA+ titer ≤52 wk: 178 (51.7)^a n (%)
[4]; baseline, 7 SURPASS phase 3 trials pooled, TE ADA-evaluable TZP-treated N = 5025
  Preexisting ADA: 353 (7.0) n (%)
[4]; postbaseline, 7 trials pooled, N = 5025
  TE ADA+: 2570 (51.1) n (%)
Native GIP (nGIP); baseline
  Cross-reactive binding ADA to nGIP: 97 (1.9) n (%)
Native GIP (nGIP); postbaseline
  Cross-reactive binding ADA to nGIP: 1705 (33.9) n (%)
Native GLP-1 (nGLP-1); baseline
  Cross-reactive binding ADA to nGLP-1: 34 (0.7) n (%)
Native GLP-1 (nGLP-1); postbaseline
  Cross-reactive binding ADA to nGLP-1: 716 (14.2) n (%)
GLP-1R; baseline
  NAb against TZP activity on GLP-1 R: 2 (<0.1) n (%)
GLP-1R; postbaseline
  NAb against TZP activity on GLP-1 R: 107 (2.1) n (%)
